Results from different studies.
Compare with care: the assays were run in different laboratories.
Target: Homeodomain-interacting protein kinase 2 (HIPK2, Homo sapiens, UniProt Q9H2X6)

Cc1nn(C)cc1-c1nc2c(N3CCN(Cc4ccc(Cl)cc4)CC3)c(Cl)cnc2[nH]1
remaining binding (binding, competition with immobilised ligand; 1 µM): 70%

O=c1[nH]c2ccccc2n1C1CCN(Cc2ccc(-c3[nH]c4cc5ncnc5cc4nc3-c3ccccc3)cc2)CC1
remaining signal (cell-free assay; 0.5 µM): 110%

Cn1cncc1[C@@](O)(COc1ccc(C#N)cc1-c1ccc(OC(F)(F)F)cc1)c1ccc(C#N)cc1
remaining binding (cell-free assay, competition with immobilised ligand; 1 µM): 100%

CC(C)(C)c1cc(C=C(C#N)C#N)cc(Br)c1O
remaining activity (enzyme activity, inhibitor; 0.5 µM): 110%

COc1ncccc1-c1cnn2ccc(N3CCN(C(=O)OC(C)C)CC3)nc12
remaining binding (binding, competition with immobilised ligand; 1 µM): 88%

Cn1cc(-c2cc(F)cc(N3CCn4c(cc5c4CCCC5)C3=O)c2CO)cc(Nc2ccc(N3CCN(C4COC4)CC3)cn2)c1=O
inhibition (enzyme activity, inhibitor; 0.1 µM): 9%

N#CC1(c2ccccn2)CCN(Cc2cc(C(=O)O)c(=O)n3ccccc23)CC1
remaining binding (cell-free assay, competition with immobilised ligand; 1 µM): 66%

Cn1cc(-c2cccc(N3CCc4c(sc5c4CC(C)(C)C5)C3=O)c2CO)cc(Nc2ccncn2)c1=O
inhibition (enzyme activity, inhibitor; 1 µM): -4%

Nc1ncc(-c2nc(N3CCOCC3)nc(N3CCOCC3)n2)c(C(F)F)n1
remaining binding (binding, competition with immobilised ligand; 10 µM): 59%
